Experimental findings from ChEMBL document CHEMBL1137770, “Biological activity of endomorphin and [Dmt1]endomorphin analogs with six-membered proline surrogates in position 2” (Bioorg Med Chem, 2009) are described below.

The source made the active and inactive calls. Square brackets hold non-standard residues; d marks the D form. Peptide text beside a SMILES is read from it. Inp = O=C(O)C1CCNCC1 A value given as a limit tells only on which side of the number the result lay.

For series [1], the system named is Mus musculus. As to the kind of experiment: Antinociceptive activity in Swiss albino CD1 mouse assessed as inhibition of paw licking at 100 ng, icv by hot plate test. It is filed as functional, organism-based. Put shortly: (§1)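 Male Swiss albino CD1 mice (20-22 g), peptide given i.c.v. into left ventricle in 0.9% NaCl. Placed on 55±0.5 °C hot plate 5 min post-injection; latency to paw licking (also rearing, jumping) versus saline-injected controls; cut-off 240 s. Dose-response curves; mean ± SEM, 10 mice per group.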

The test system of series [2] is Mus musculus. As to the kind of experiment: Antinociceptive activity in Swiss albino CD1 mouse assessed as duration of inhibition of jumping at 3 ng, icv by hot plate test. It counts as functional. Put shortly:
(§2)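 Male Swiss albino CD1 mice (20-22 g), i.c.v. injection into left ventricle in 0.9% NaCl. Hot plate at 55±0.5 °C; latencies to paw licking, rearing and jumping, cut-off 240 s; saline controls. Time-course readings at 5, 10, 20, 30, 45, 60, 90, 120, 150 and 180 min after dosing; duration of effect recorded.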

Series [3] concerns Mus musculus. As to the kind of experiment: Antinociceptive activity in Swiss albino CD1 mouse assessed as duration of inhibition of rearing at 3 ng, icv by hot plate test. It counts as functional. The method, boiled down: as §2
Series [4] can be described thus: Stability in rat brain homogenates assessed as degradation half life. It is filed as ADME, tissue-based. The settings on record: brain homogenate. Put shortly: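 Pooled rat brain homogenate (in 50 mM Tris-HCl pH 7.4, 10 mg protein/ml aliquot) incubated with 0.5 mM peptide stock at 37 °C for 0-60 min; stopped on ice with 1 M HCl, centrifuged. Remaining peptide peak area regressed as ln(A/A0) versus time for k; t1/2 = ln2/k. Three experiments in duplicate.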

In series [5] the test system is Mus musculus. As to the kind of experiment: Antinociceptive activity in Swiss albino CD1 mouse assessed as duration of inhibition of paw licking at 3 ng, icv by hot plate test. It counts as functional. The method, boiled down: as §2
The species entered for the next series is Rattus norvegicus. Briefly: Selectivity ratio of IC50 for delta opioid receptor to IC50 for mu opioid receptor in Wistar rat brain membrane. It is filed as cell membranes. The method, boiled down:
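Wistar rat brain crude membranes incubated 120 min at 25 °C with peptide and 0.5 nM [3H]DAMGO (MOR) or 0.5 nM [3H][Ile5,6]deltorphin-2 (DOR) in 50 mM Tris/HCl pH 7.4 with 5 mM MgCl2, 1 mM EDTA, 100 mM NaCl, bacitracin.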

The target in series [6] is Delta-type opioid receptor (Rattus norvegicus, UniProt P33533). As to the kind of experiment: Displacement of [3H][Ile5,6]deltorphin-2 from delta opioid receptor in Wistar rat brain membrane. It counts as cell membranes.
Chain of Delta-type opioid receptor (P33533 whole entry): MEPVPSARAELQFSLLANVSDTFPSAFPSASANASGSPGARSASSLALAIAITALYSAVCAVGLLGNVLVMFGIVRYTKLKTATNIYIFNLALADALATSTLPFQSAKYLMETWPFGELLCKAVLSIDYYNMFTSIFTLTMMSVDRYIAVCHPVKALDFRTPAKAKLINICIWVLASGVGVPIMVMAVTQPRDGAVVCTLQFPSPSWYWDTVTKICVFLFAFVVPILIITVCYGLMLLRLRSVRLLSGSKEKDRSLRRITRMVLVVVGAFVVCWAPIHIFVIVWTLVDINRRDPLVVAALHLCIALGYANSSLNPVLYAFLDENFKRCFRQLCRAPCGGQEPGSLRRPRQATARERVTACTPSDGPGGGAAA
Series [7] has as its target Mu-type opioid receptor (Rattus norvegicus, UniProt P33535). As to the kind of experiment: Displacement of [3H]DAMGO from mu opioid receptor in Wistar rat brain membrane. It counts as cell membranes.
In series [8] the target is T1, Mu-type opioid receptor (Homo sapiens, UniProt P35372). Briefly: Binding affinity to recombinant OPRM1 receptor immobilized on biosensor assessed as association rate constant by BIAcore X system. Put shortly:
(§3)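 Surface plasmon resonance at 37 °C: recombinant OPRM1 protein immobilised on CM5 chip by amine coupling (10 µg/ml in 10 mM sodium acetate, pH 5.0). Peptides at about 0.4 mM in HBS (10 mM HEPES, 150 mM NaCl, 3 mM EDTA, 0.005% P20, pH 7.4) injected 30 s at 20 µl/min; association/dissociation RU fitted for ka and kd.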

The subject of series [9] is Mus musculus. As to the kind of experiment: Antinociceptive activity in Swiss albino CD1 mouse assessed as duration of inhibition of jumping at 0.1 ng, icv by hot plate test. It is filed as functional. The method, boiled down:
as §2

Series [10] relates to Mus musculus. As to the kind of experiment: Antinociceptive activity in icv dosed Swiss albino CD1 mouse assessed as inhibition of rearing by hot plate test in presence of MOR antagonist beta-funaltrexamine. It is filed as functional, organism-based. Put shortly: (§4)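 CD1 male mice given peptide i.c.v. in 0.9% NaCl with MOR antagonist β-funaltrexamine (1 µg). Hot plate at 55±0.5 °C, 240 s cut-off; latencies to paw licking, rearing and jumping versus controls. Mean ± SEM of 10 mice per group; two-way ANOVA followed by Student-Newman-Keuls test.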

Series [11] relates to Mus musculus. Briefly: Antinociceptive activity in iv dosed Swiss albino CD1 mouse assessed as inhibition of paw licking by hot plate test. It counts as functional, organism-based.
In series [12] the test system is Mus musculus. Briefly: Antinociceptive activity in icv dosed Swiss albino CD1 mouse assessed as inhibition of paw licking by hot plate test. It counts as functional, organism-based. The method, boiled down: as §1
Series [13] has as its system Mus musculus. As to the kind of experiment: Antinociceptive activity in icv dosed Swiss albino CD1 mouse assessed as inhibition of jumping by hot plate test in presence of MOR antagonist beta-funaltrexamine. It is filed as functional, organism-based. Put shortly:
as §4

Series [14] concerns Mus musculus. Briefly: Antinociceptive activity in Swiss albino CD1 mouse assessed as duration of inhibition of rearing at 0.1 ng, icv by hot plate test. It counts as functional. Put shortly: as §2
Series [15] relates to Mus musculus. As to the kind of experiment: Antinociceptive activity in icv dosed Swiss albino CD1 mouse assessed as inhibition of paw licking by hot plate test in presence of MOR antagonist beta-funaltrexamine. It counts as functional, organism-based. The method, boiled down:
as §4

In series [16] the target is T1, Mu-type opioid receptor. Briefly: Binding affinity to recombinant OPRM1 receptor immobilized on biosensor assessed as dissociation rate constant by BIAcore X system. The method, boiled down:
as §3

The test system of series [17] is Mus musculus. Briefly: Antinociceptive activity in Swiss albino CD1 mouse assessed as inhibition of paw licking at 3 ng, icv by hot plate test. It is filed as functional, organism-based. The method, boiled down:
as §1

The test system of series [18] is Mus musculus. Briefly: Antinociceptive activity in Swiss albino CD1 mouse assessed as duration of inhibition of paw licking at 0.1 ng, icv by hot plate test. It counts as functional. Put shortly:
as §2

T1 sequence (P35372 whole entry): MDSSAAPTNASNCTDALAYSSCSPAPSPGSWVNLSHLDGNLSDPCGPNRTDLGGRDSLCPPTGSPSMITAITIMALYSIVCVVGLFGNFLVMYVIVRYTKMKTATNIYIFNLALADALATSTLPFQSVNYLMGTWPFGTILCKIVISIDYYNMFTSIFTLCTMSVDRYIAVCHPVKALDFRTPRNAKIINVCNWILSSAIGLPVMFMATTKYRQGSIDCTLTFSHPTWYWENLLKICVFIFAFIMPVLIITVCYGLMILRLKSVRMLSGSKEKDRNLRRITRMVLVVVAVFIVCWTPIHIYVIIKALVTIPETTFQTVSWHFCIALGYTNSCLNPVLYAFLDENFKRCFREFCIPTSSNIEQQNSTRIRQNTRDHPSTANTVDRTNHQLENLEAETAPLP
Chain of Mu-type opioid receptor (Rattus norvegicus, UniProt P33535) (P33535 whole entry): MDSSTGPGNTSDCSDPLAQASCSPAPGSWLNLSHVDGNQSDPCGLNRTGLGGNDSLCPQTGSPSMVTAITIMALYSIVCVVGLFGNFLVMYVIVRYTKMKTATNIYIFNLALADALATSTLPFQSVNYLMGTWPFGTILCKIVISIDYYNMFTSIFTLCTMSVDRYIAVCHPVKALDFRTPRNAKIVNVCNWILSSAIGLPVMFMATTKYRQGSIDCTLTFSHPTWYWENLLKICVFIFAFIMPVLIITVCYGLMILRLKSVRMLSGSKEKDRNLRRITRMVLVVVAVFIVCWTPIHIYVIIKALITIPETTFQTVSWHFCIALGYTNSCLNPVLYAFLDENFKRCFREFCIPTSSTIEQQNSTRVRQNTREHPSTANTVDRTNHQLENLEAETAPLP

For `NC(=O)[C@H](Cc1ccccc1)NC(=O)[C@H](Cc1ccccc1)NC(=O)[C@@H]1CCCN1C(=O)[C@@H](N)Cc1ccc(O)cc1` [ENDOMORPHIN 2], the result with Mus musculus [1] was Active. Besides, the Activity with Mus musculus [2], in the series on Mus musculus [3] and with Mus musculus [5] was 50 min in each case. Also, the half-life in [4] is 4.8 min.
With `NC(=O)[C@H](Cc1ccccc1)NC(=O)[C@H](Cc1c[nH]c2ccccc12)NC(=O)[C@@H]1CCCN1C(=O)[C@@H](N)Cc1ccc(O)cc1` [ENDOMORPHIN-1], in series [4], the half-life was 6.02 min.
As to `Cc1cc(O)cc(C)c1C[C@H](N)C(=O)N1CCC[C@@H](C(=O)N[C@@H](Cc2c[nH]c3ccccc23)C(=O)N[C@@H](Cc2ccccc2)C(N)=O)C1`, the half-life in series [4] stood at 35.8 min. For the same compound, in the series listed under Rattus norvegicus, the Ratio IC50 turned out to be 234. Besides, the results for the IC50 (in series [6]; at Mu-type opioid receptor [7]) were 89 nM and 0.38 nM, respectively.
Turning to `Cc1cc(O)cc(C)c1C[C@H](N)C(=O)N1CCC[C@@H](C(=O)N[C@@H](Cc2ccccc2)C(=O)N[C@@H](Cc2ccccc2)C(N)=O)C1`, the Ka at Mu-type opioid receptor [8] was determined as 515 M⁻¹ s⁻¹. The half-life in series [4] turned out to be 30.9 min. For the same compound, the Activity in the series on Mus musculus [9] was above 170 min; with Mus musculus [12] it was “Dose-dependent effect”; with Mus musculus [14], above 170 min; in the series on Mus musculus [18], above 170 min. The outcome in the series on Mus musculus [10], with Mus musculus [11] and in the series with Mus musculus [13] was inactive. Also, the AC50 result with Mus musculus [15] is listed as “Not Active”. The Kd at Mu-type opioid receptor [16] was determined as 0.29 s⁻¹. Moreover, the Ratio IC50 in the series listed under Rattus norvegicus is above 1000. Moreover, in the series on Mus musculus [17], the result was Active. In addition, the values for the IC50 (in [6]; on Mu-type opioid receptor [7]) were 407 nM and 0.035 nM, respectively.
For `NC(=O)[C@H](Cc1ccccc1)NC(=O)[C@H](Cc1c[nH]c2ccccc12)NC(=O)C1CCN(C(=O)[C@@H](N)Cc2ccc(O)cc2)CC1` (H-Y[Inp]WF-NH2), the half-life in series [4] worked out at 78.5 min. Besides, the Ratio IC50 in the series listed under Rattus norvegicus stood at 2.15. Moreover, the IC50 in [6] was found to be 860 nM; on Mu-type opioid receptor [7] it was 401 nM.
Taken in the same sequence, the figures for `NC(=O)[C@H](Cc1ccccc1)NC(=O)[C@H](Cc1c[nH]c2ccccc12)NC(=O)[C@@H]1CCCN(C(=O)[C@@H](N)Cc2ccc(O)cc2)C1` were 29.6 min, above 281, above 1000 nM and 3.55 nM.
Taken in the same sequence, the figures for `NC(=O)[C@H](Cc1ccccc1)NC(=O)[C@H](Cc1ccccc1)NC(=O)[C@@H]1CCCCN1C(=O)[C@@H](N)Cc1ccc(O)cc1` were 6.8 min, above 12.5, above 1000 nM and 80 nM.
With `NC(=O)[C@H](Cc1ccccc1)NC(=O)[C@H](Cc1ccccc1)NC(=O)[C@@H]1CCCN(C(=O)[C@@H](N)Cc2ccc(O)cc2)C1`, the Ka on Mu-type opioid receptor [8] was found to be 570 M⁻¹ s⁻¹. The outcome with Mus musculus [1] was Active. The half-life in series [4] turned out to be 48 min. Besides, the Activity was 150 min in the series on Mus musculus [9], “Dose-dependent effect” in the series with Mus musculus [12], 150 min in the series with Mus musculus [14] and 150 min in the series with Mus musculus [18]. Further, the outcome with Mus musculus [10], in the series with Mus musculus [11] and with Mus musculus [13] was inactive. The AC50 entry in the series on Mus musculus [15] is “Not Active”. The Kd on Mu-type opioid receptor [16] amounted to 0.55 s⁻¹. In addition, the Ratio IC50 in the series filed under Rattus norvegicus is above 1000. Moreover, the values for the IC50 (in series [6]; on Mu-type opioid receptor [7]) were above 1000 nM and 0.04 nM, respectively.
`NC(=O)[C@H](Cc1ccccc1)NC(=O)[C@H](Cc1c[nH]c2ccccc12)NC(=O)[C@@H]1CCCCN1C(=O)[C@@H](N)Cc1ccc(O)cc1`: the half-life in series [4] was found to be 9.68 min. In the series listed under Rattus norvegicus, the Ratio IC50 is above 49. The values for the half-inhibitory concentration (IC50) (in series [6]; on Mu-type opioid receptor [7]) were above 1000 nM and 20.4 nM, respectively.
